Experimental data from different studies.
Compare with care: the assays were run in different laboratories.
MDM2: E3 ubiquitin-protein ligase Mdm2 (MDM2, Homo sapiens, UniProt Q00987)
CHRM1: Muscarinic acetylcholine receptor M1 (CHRM1, Homo sapiens, UniProt P11229)

For `Cc1cc(C)nc(Nc2ncc(C(=O)NCCc3c(C)[nH]c4ccccc34)cn2)c1`, the IC50 was 16 µM (Cytochrome P450 1A2 (CYP1A2, Homo sapiens, UniProt P05177); enzyme activity, inhibitor; human, liver microsomes).
The Kd of `CC(=O)N[C@H](C(=O)N[C@@H](CC(=O)O)C(=O)N[C@@H](CC(=O)O)C(=O)N[C@@H](Cc1ccccc1)C(=O)N[C@@H](CC(=O)O)C(=O)N[C@@H](CCCNC(=N)N)C(=O)N[C@H](C(=O)N[C@@H](Cc1c[nH]c2ccccc12)C(=O)N[C@@H](CCC(N)=O)C(=O)NCC(=O)N[C@@H](CC(C)C)C(=O)N[C@H](C(=O)NCC(=O)N[C@@H](CC(C)C)C(N)=O)C(C)C)C(C)C)C(C)C` is reported as 41 µM (MDM2; ligand displacement, FP).
`CC(=O)N[C@@H](CC(C)C)C(=O)N[C@H](C(=O)N[C@@H](Cc1ccccc1)C(=O)N[C@@]1(C)CCCC=CCCC[C@@](C)(C(=O)N[C@@H](CCC(N)=O)C(=O)N[C@@H](CC(C)C)C(=O)N[C@H](C(=O)N[C@@H](CO)C(N)=O)[C@@H](C)O)NC(=O)[C@H](Cc2c[nH]c3ccccc23)NC(=O)[C@H](Cc2ccc(O)cc2)NC(=O)[C@H](CCC(=O)O)NC1=O)[C@@H](C)O` gave an IC50 of 0.049 µM (MDM2; ligand displacement, FP).
`CSCC[C@H](NC(=O)[C@@H](NC(=O)[C@@H](N)Cc1ccc(O)cc1)C(C)C)C(=O)NCC(=O)N[C@@H](Cc1c[nH]cn1)C(=O)O` has an EC50 of > 100 µM (Melanocortin receptor 3 (Mus musculus, UniProt P33033); reporter gene, agonist).
The Kb of `CCc1nnc(NS(=O)(=O)c2ccc(NC(=S)NC(=O)/C=C/c3ccc(F)cc3)cc2)s1` is reported as 0.0088 µM (Prostaglandin E2 receptor EP2 subtype (PTGER2, Homo sapiens, UniProt P43116); cAMP, antagonist, TR-FRET).
`C[N+]1(C)CCC(OC(=O)C(c2ccccc2)c2ccccc2)CC1` has an IC50 of 0.00467 µM (CHRM1; ligand displacement, radioligand).
The Ki of `COc1ccc(CCNC[C@H](O)c2ccc(O)cc2)cc1OC` is reported as 2.1 µM (Beta-3 adrenergic receptor (ADRB3, Homo sapiens, UniProt P13945); cell-free assay).
With `CC[C@H](C)[C@H](NC(=O)[C@H](CCCNC(=N)N)NC(=O)[C@H](CCCCN)NC(=O)[C@@H]1CCCN1C(=O)[C@@H](N)Cc1c[nH]c2ccccc12)C(=O)N[C@@H](C)C(=O)O` the Kd was 47 µM (N-terminal Xaa-Pro-Lys N-methyltransferase 1 (Homo sapiens, UniProt Q9BV86); binding, ITC; pH 7.5).
For `CC(=O)[C@@]1(O)CC[C@H]2[C@@H]3C=C(Cl)C4=CC(=O)[C@@H]5C[C@@H]5[C@]4(C)[C@H]3CC[C@@]21C`, the IC50 was 0.003 µM (Progesterone receptor (PGR, Homo sapiens, UniProt P06401); enzyme activity).
For `CC(C)C[C@H](NC(=O)[C@H](Cc1ccccc1)NC(=O)c1cnccn1)B(O)O`, the IC50 was 12.4 µM (Lysosomal Pro-X carboxypeptidase (PRCP, Homo sapiens, UniProt P42785); enzyme activity, inhibitor).
`COC(=O)C1=CCCN(C)C1` gave an IC50 of ~11.1 µM (Acetyl-CoA acetyltransferase, mitochondrial (Homo sapiens, UniProt P24752); enzyme activity, inhibitor).
`CCCCN1CCC(COC(=O)c2cc(Cl)c(N)c3c2OCCO3)CC1` has a Ki of 0.0001 µM (5-hydroxytryptamine receptor 4 (HTR4, Homo sapiens, UniProt Q13639); ligand displacement, radioligand).
With `N[C@@H](CCP(=O)(O)O)C(=O)O` the EC50 was 0.0589 µM (Metabotropic glutamate receptor 8 (Grm8, Rattus norvegicus, UniProt P70579); calcium signal, agonist).
With `c1cc(N2CCNCC2)c2cc[nH]c2c1` the Ki was > 31.6 µM (CHRM1; ligand displacement, radioligand; cell membranes).
The Ki of `N[C@@H](C[C@]1(C(=O)O)C[C@H]2OC[C@@H](O)[C@@H](O)[C@H]2O1)C(=O)O` is reported as 0.547 µM (Glutamate receptor ionotropic, kainate 3 (Rattus norvegicus, UniProt P42264, F446Y); ligand displacement, radioligand).
`COc1cc(C(=O)N2CC[C@@H](O)[C@@H](N)C2)cc2nc(-c3cc4ccccc4n3CC3CC3)n(C)c12` has an IC50 of 12.6 µM (CHRM1; calcium signal, antagonist, fluorescence).
`CC(C)C[C@H]1C(=O)N2CCC[C@H]2[C@]2(O)O[C@](NC(=O)[C@@H]3C=C4c5cccc6[nH]cc(c56)C[C@H]4N(C)C3)(C(C)C)C(=O)N12` gave an IC50 of 0.8 µM (Solute carrier organic anion transporter family member 1B1 (SLCO1B1, Homo sapiens, UniProt Q9Y6L6); transporter uptake, inhibitor, fluorescence; CHO; 30 min, pH 7.4).
